Experimental data as given in ChEMBL document CHEMBL5058577, “EUbOPEN Chemogenomics Library 2 (Multiplex)” (2022).

Test system: Fibroblast
Test: Multiplex assay against human fibroblast
Assay type: toxicity, cell-based
Method in brief: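 On a CQ1 microscope at 37°C and 5% CO2, live cells were imaged after compound addition. They had been stained at seeding with Hoechst33342, BioTracker Green Microtubule Cytoskeleton Dye, MitoTracker Red and Annexin V Alexa Fluor 680. CellPathfinder machine-learning gating assigned cells to Hoechst high-intensity objects or normal cells, normal cells to healthy, pyknosed or fragmented nuclei, and pyknosed cells to mitotic or apoptotic. Tubulin, mitochondrial-mass and membrane-permeability phenotypes are per cents of healthy-nucleus cells.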

[1] = 12 h, 1 µM, compound concentration 1 uM, replicate 1
[2] = 12 h, 1 µM, compound concentration 1 uM, replicate 2
[3] = 12 h, 10 µM, compound concentration 10 uM, replicate 1
[4] = 12 h, 10 µM, compound concentration 10 uM, replicate 2
[5] = 24 h, 1 µM, compound concentration 1 uM, replicate 1
[6] = 24 h, 1 µM, compound concentration 1 uM, replicate 2
[7] = 24 h, 10 µM, compound concentration 10 uM, replicate 1
[8] = 24 h, 10 µM, compound concentration 10 uM, replicate 2
[9] = 48 h, 1 µM, compound concentration 1 uM, replicate 1
[10] = 48 h, 1 µM, compound concentration 1 uM, replicate 2
[11] = 48 h, 10 µM, compound concentration 10 uM, replicate 1
[12] = 48 h, 10 µM, compound concentration 10 uM, replicate 2

Br.CS(=O)(=O)Nc1c(O)ccc2c1CCCC2C1=NCCN1 (configuration not stated)
Population Apoptotic (%) [1]: 17% | Population Fragmented Nuclei (%) [1]: 9% | Population Healthy Nuclei (%) [1]: 76% | Population Hoechst High Intensity Objects (%) [1]: 1% | Population Membrane Permeable-Phenotype (%) [1]: 0% | Population Mitochondria Different-Phenotype (%) [1]: 5% | Population Mitotic Cells (%) [1]: 82% | Population Normal (%) [1]: 98% | Population Pyknosed Nuclei (%) [1]: 14% | Population Tubulin-Different-Phenotype (%) [1]: 20% | Total Cell Count [1]: 167 | Population Apoptotic (%) [2]: 31% | Population Fragmented Nuclei (%) [2]: 32% | Population Healthy Nuclei (%) [2]: 47% | Population Hoechst High Intensity Objects (%) [2]: 8% | Population Membrane Permeable-Phenotype (%) [2]: 7% | Population Mitochondria Different-Phenotype (%) [2]: 8% | Population Mitotic Cells (%) [2]: 68% | Population Normal (%) [2]: 91% | Population Pyknosed Nuclei (%) [2]: 19% | Population Tubulin-Different-Phenotype (%) [2]: 38% | Total Cell Count [2]: 192 | Population Apoptotic (%) [3]: 38% | Population Fragmented Nuclei (%) [3]: 20% | Population Healthy Nuclei (%) [3]: 47% | Population Hoechst High Intensity Objects (%) [3]: 6% | Population Membrane Permeable-Phenotype (%) [3]: 1% | Population Mitochondria Different-Phenotype (%) [3]: 7% | Population Mitotic Cells (%) [3]: 61% | Population Normal (%) [3]: 93% | Population Pyknosed Nuclei (%) [3]: 31% | Population Tubulin-Different-Phenotype (%) [3]: 21% | Total Cell Count [3]: 148 | Population Apoptotic (%) [4]: 33% | Population Fragmented Nuclei (%) [4]: 38% | Population Healthy Nuclei (%) [4]: 45% | Population Hoechst High Intensity Objects (%) [4]: 0% | Population Membrane Permeable-Phenotype (%) [4]: 12% | Population Mitochondria Different-Phenotype (%) [4]: 5% | Population Mitotic Cells (%) [4]: 66% | Population Normal (%) [4]: 99% | Population Pyknosed Nuclei (%) [4]: 16% | Population Tubulin-Different-Phenotype (%) [4]: 43% | Total Cell Count [4]: 129 | Population Apoptotic (%) [5]: 56% | Population Fragmented Nuclei (%) [5]: 12% | Population Healthy Nuclei (%) [5]: 77% | Population Hoechst High Intensity Objects (%) [5]: 1% | Population Membrane Permeable-Phenotype (%) [5]: 0% | Population Mitochondria Different-Phenotype (%) [5]: 3% | Population Mitotic Cells (%) [5]: 43% | Population Normal (%) [5]: 98% | Population Pyknosed Nuclei (%) [5]: 10% | Population Tubulin-Different-Phenotype (%) [5]: 16% | Total Cell Count [5]: 159 | Population Apoptotic (%) [6]: 33% | Population Fragmented Nuclei (%) [6]: 25% | Population Healthy Nuclei (%) [6]: 60% | Population Hoechst High Intensity Objects (%) [6]: 7% | Population Membrane Permeable-Phenotype (%) [6]: 2% | Population Mitochondria Different-Phenotype (%) [6]: 7% | Population Mitotic Cells (%) [6]: 66% | Population Normal (%) [6]: 92% | Population Pyknosed Nuclei (%) [6]: 14% | Population Tubulin-Different-Phenotype (%) [6]: 41% | Total Cell Count [6]: 180 | Population Apoptotic (%) [7]: 48% | Population Fragmented Nuclei (%) [7]: 16% | Population Healthy Nuclei (%) [7]: 60% | Population Hoechst High Intensity Objects (%) [7]: 3% | Population Membrane Permeable-Phenotype (%) [7]: 0% | Population Mitochondria Different-Phenotype (%) [7]: 2% | Population Mitotic Cells (%) [7]: 51% | Population Normal (%) [7]: 96% | Population Pyknosed Nuclei (%) [7]: 23% | Population Tubulin-Different-Phenotype (%) [7]: 24% | Total Cell Count [7]: 148 | Population Apoptotic (%) [8]: 41% | Population Fragmented Nuclei (%) [8]: 41% | Population Healthy Nuclei (%) [8]: 44% | Population Hoechst High Intensity Objects (%) [8]: 0% | Population Membrane Permeable-Phenotype (%) [8]: 10% | Population Mitochondria Different-Phenotype (%) [8]: 10% | Population Mitotic Cells (%) [8]: 58% | Population Normal (%) [8]: 99% | Population Pyknosed Nuclei (%) [8]: 13% | Population Tubulin-Different-Phenotype (%) [8]: 41% | Total Cell Count [8]: 130 | Population Apoptotic (%) [9]: 57% | Population Fragmented Nuclei (%) [9]: 14% | Population Healthy Nuclei (%) [9]: 76% | Population Hoechst High Intensity Objects (%) [9]: 4% | Population Membrane Permeable-Phenotype (%) [9]: 4% | Population Mitochondria Different-Phenotype (%) [9]: 3% | Population Mitotic Cells (%) [9]: 42% | Population Normal (%) [9]: 95% | Population Pyknosed Nuclei (%) [9]: 8% | Population Tubulin-Different-Phenotype (%) [9]: 24% | Total Cell Count [9]: 167 | Population Apoptotic (%) [10]: 38% | Population Fragmented Nuclei (%) [10]: 26% | Population Healthy Nuclei (%) [10]: 61% | Population Hoechst High Intensity Objects (%) [10]: 5% | Population Membrane Permeable-Phenotype (%) [10]: 0% | Population Mitochondria Different-Phenotype (%) [10]: 9% | Population Mitotic Cells (%) [10]: 61% | Population Normal (%) [10]: 94% | Population Pyknosed Nuclei (%) [10]: 12% | Population Tubulin-Different-Phenotype (%) [10]: 41% | Total Cell Count [10]: 177 | Population Apoptotic (%) [11]: 61% | Population Fragmented Nuclei (%) [11]: 22% | Population Healthy Nuclei (%) [11]: 61% | Population Hoechst High Intensity Objects (%) [11]: 6% | Population Membrane Permeable-Phenotype (%) [11]: 1% | Population Mitochondria Different-Phenotype (%) [11]: 2% | Population Mitotic Cells (%) [11]: 38% | Population Normal (%) [11]: 93% | Population Pyknosed Nuclei (%) [11]: 15% | Population Tubulin-Different-Phenotype (%) [11]: 21% | Total Cell Count [11]: 145 | Population Apoptotic (%) [12]: 33% | Population Fragmented Nuclei (%) [12]: 48% | Population Healthy Nuclei (%) [12]: 44% | Population Hoechst High Intensity Objects (%) [12]: 1% | Population Membrane Permeable-Phenotype (%) [12]: 3% | Population Mitochondria Different-Phenotype (%) [12]: 9% | Population Mitotic Cells (%) [12]: 66% | Population Normal (%) [12]: 98% | Population Pyknosed Nuclei (%) [12]: 7% | Population Tubulin-Different-Phenotype (%) [12]: 45% | Total Cell Count [12]: 127
